{"source": "paper PMC5148661", "about": "(ACS infectious diseases, 2016)", "key": {"P. falciparum DHODH": {"target": "P. falciparum DHODH (Plasmodium falciparum, UniProt Q08210)", "experiment": "DHODH inhibition, DCIP-based spectrophotometric steady-state assay", "type": "biochemical"}, "Human DHODH": {"target": "Human DHODH (Homo sapiens, UniProt Q02127)", "experiment": "DHODH inhibition, DCIP-based assay", "type": "biochemical"}, "P. cynomolgi DHODH": {"target": "P. cynomolgi DHODH (Plasmodium cynomolgi, UniProt K6UE05)", "experiment": "DHODH inhibition, DCIP-based assay", "type": "biochemical"}, "Mouse DHODH": {"target": "Mouse DHODH (Mus musculus, UniProt O35435)", "sequence (O35435 whole entry)": "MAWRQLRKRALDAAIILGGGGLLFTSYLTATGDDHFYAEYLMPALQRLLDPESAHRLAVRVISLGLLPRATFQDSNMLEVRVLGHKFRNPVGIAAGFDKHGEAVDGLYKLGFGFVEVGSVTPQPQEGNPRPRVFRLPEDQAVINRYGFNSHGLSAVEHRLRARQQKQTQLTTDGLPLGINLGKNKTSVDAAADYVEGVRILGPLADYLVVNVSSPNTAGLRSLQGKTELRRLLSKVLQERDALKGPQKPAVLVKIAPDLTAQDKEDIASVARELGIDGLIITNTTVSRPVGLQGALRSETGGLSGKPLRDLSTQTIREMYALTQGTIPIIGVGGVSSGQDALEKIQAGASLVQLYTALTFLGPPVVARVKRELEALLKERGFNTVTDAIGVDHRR", "experiment": "DHODH inhibition, DCIP-based assay", "type": "biochemical"}, "Rat DHODH": {"target": "Rat DHODH (Rattus norvegicus, UniProt Q63707)", "sequence (Q63707 whole entry)": "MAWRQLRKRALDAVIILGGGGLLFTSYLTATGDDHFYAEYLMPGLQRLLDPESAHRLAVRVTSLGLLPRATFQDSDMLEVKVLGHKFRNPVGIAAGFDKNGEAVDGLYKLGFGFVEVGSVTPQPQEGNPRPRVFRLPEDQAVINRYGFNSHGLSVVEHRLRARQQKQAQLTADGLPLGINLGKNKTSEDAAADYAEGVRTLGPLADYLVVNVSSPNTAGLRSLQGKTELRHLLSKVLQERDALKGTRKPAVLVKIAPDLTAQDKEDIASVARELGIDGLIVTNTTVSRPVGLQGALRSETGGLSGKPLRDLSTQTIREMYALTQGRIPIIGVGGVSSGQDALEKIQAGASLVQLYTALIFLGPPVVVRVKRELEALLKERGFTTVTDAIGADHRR", "experiment": "DHODH inhibition, DCIP-based assay", "type": "biochemical"}, "Dog DHODH": {"target": "Dog DHODH (Canis lupus familiaris, UniProt A0A8I3MWX2)", "sequence (A0A8I3MWX2 1-406)": "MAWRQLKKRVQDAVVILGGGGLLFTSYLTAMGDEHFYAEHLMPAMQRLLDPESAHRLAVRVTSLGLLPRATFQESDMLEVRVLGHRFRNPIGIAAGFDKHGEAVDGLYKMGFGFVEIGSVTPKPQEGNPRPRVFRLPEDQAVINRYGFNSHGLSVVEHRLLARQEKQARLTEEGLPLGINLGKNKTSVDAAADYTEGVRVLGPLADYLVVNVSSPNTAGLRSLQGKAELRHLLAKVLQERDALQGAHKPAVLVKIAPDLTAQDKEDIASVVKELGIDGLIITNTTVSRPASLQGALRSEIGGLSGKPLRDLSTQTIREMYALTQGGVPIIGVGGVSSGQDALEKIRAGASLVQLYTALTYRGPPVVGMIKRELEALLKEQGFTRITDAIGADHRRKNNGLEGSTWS", "experiment": "DHODH inhibition, DCIP-based assay", "type": "biochemical"}, "Rabbit DHODH": {"target": "Rabbit DHODH (Oryctolagus cuniculus, UniProt G1SWF3)", "experiment": "DHODH inhibition, DCIP-based assay", "type": "biochemical"}, "P. falciparum 3D7": {"test_system": "P. falciparum 3D7", "experiment": "whole cell P. falciparum 3D7 blood stage 72 h assay, albumax media", "type": "cell-based", "settings": "for EC50: Plasmodium falciparum, 3D7, 72 h"}, "[1]": {"experiment": "kinetic solubility in pH 6.5 buffer", "type": "physicochemical", "settings": "aqueous buffer pH 6.5, pH 6.5"}, "[2]": {"experiment": "solubility by equilibration in physiologically-relevant media", "type": "physicochemical"}, "[3]": {"experiment": "metabolic stability in liver microsomes", "type": "in vitro ADME", "settings": "mouse"}, "[4]": {"experiment": "metabolic stability in liver microsomes", "type": "in vitro ADME", "settings": "dog"}, "[5]": {"experiment": "metabolic stability in liver microsomes", "type": "in vitro ADME", "settings": "rat"}, "[6]": {"test_system": "P. falciparum Dd2 isolates selected for resistance to DSM265", "experiment": "activity on DSM265-selected resistant lines", "type": "cell-based", "settings": "G181C PfDHODH mutant line and 3-fold DHODH gene amplification line"}, "[7]": {"test_system": "P. cynomolgi large and small forms", "experiment": "P. cynomolgi liver stage assay in primary rhesus monkey hepatocytes", "type": "cell-based", "settings": "concentrations at or below 10 μM; human serum-based media"}, "[8]": {"test_system": "P. falciparum 3D7A parasites", "experiment": "in vitro kill rate", "type": "cell-based", "settings": "for EC50: Plasmodium falciparum, 3D7, 48 h"}, "P. vivax field isolates": {"test_system": "P. vivax field isolates", "experiment": "ex vivo 48 h schizont maturation assay", "type": "cell-based", "summary_of_the_method": "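Field isolates came from patients at malaria clinics in Timika, Papua, Indonesia, and were tested in a 48 h schizont maturation assay adapted from the WHO microtest at 2% hematocrit. P. falciparum was run in RPMI 1640 with 10% AB+ human serum. P. vivax was run in McCoy's 5A with 20% AB+ human serum.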"}, "CYP2D6": {"target": "CYP2D6 (Homo sapiens, UniProt P10635)", "sequence (P10635 whole entry, canonical isoform)": "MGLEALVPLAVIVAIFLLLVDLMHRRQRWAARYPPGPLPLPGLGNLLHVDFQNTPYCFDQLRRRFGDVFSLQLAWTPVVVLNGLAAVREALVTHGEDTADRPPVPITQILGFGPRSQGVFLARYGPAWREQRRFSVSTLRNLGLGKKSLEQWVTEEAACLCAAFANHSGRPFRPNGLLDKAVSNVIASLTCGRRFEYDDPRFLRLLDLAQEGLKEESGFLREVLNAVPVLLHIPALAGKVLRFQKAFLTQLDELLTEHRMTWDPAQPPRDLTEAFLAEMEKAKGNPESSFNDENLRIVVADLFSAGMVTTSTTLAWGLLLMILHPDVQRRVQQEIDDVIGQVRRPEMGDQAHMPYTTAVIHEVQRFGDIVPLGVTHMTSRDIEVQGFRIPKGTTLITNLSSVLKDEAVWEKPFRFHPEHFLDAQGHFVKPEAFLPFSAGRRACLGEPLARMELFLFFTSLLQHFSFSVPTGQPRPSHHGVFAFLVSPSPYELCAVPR", "experiment": "reversible cytochrome P450 inhibition", "type": "in vitro ADME", "summary_of_the_method": "(§1)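 Reversible inhibition of human CYP isoforms tested with isoform-specific probe substrates. Time-dependent (mechanism-based) inhibition was also assessed.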"}, "[9]": {"test_system": "CYP isoforms (all isoforms tested)", "experiment": "cytochrome P450 inhibition, other isoforms and time-dependent inhibition", "type": "in vitro ADME", "summary_of_the_method": "as §1"}, "CYP isoforms": {"test_system": "CYP isoforms", "experiment": "cytochrome P450 inhibition, other isoforms and time-dependent inhibition", "type": "in vitro ADME", "settings": "20 μM", "summary_of_the_method": "as §1"}, "[10]": {"experiment": "pharmacokinetics after IV and oral dosing", "type": "in vivo, mice", "summary_of_the_method": "(§2)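 Single IV and oral doses were given. Mice and rats received about 2 mg/kg IV and 5–50 mg/kg orally, with blood sampled over 30–48 h from 2 mice per time point or 2 rats. Dogs received 1 mg/kg by each route (n=3). Plasma was separated by centrifugation and assayed by LC/MS, and parameters were derived non-compartmentally.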"}, "[11]": {"experiment": "pharmacokinetics after IV and oral dosing", "type": "in vivo, rats", "summary_of_the_method": "as §2"}, "[12]": {"experiment": "pharmacokinetics after IV and oral dosing", "type": "in vivo, dogs", "settings": "dog, plasma, 1 mg/kg", "summary_of_the_method": "as §2"}, "[13]": {"experiment": "human pharmacokinetic and dose predictions", "summary_of_the_method": "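Human PK was predicted by PBPK modelling from human liver microsome clearance. Allometric scaling of unbound clearance after IV dosing in mouse, rat and dog served as a comparison. Half-life was derived from predicted clearance and Vss. A plasma profile was simulated for a single 200 mg oral dose in the fasted state.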"}, "hERG channel": {"target": "hERG channel (Homo sapiens, UniProt Q12809)", "sequence (Q12809 whole entry)": "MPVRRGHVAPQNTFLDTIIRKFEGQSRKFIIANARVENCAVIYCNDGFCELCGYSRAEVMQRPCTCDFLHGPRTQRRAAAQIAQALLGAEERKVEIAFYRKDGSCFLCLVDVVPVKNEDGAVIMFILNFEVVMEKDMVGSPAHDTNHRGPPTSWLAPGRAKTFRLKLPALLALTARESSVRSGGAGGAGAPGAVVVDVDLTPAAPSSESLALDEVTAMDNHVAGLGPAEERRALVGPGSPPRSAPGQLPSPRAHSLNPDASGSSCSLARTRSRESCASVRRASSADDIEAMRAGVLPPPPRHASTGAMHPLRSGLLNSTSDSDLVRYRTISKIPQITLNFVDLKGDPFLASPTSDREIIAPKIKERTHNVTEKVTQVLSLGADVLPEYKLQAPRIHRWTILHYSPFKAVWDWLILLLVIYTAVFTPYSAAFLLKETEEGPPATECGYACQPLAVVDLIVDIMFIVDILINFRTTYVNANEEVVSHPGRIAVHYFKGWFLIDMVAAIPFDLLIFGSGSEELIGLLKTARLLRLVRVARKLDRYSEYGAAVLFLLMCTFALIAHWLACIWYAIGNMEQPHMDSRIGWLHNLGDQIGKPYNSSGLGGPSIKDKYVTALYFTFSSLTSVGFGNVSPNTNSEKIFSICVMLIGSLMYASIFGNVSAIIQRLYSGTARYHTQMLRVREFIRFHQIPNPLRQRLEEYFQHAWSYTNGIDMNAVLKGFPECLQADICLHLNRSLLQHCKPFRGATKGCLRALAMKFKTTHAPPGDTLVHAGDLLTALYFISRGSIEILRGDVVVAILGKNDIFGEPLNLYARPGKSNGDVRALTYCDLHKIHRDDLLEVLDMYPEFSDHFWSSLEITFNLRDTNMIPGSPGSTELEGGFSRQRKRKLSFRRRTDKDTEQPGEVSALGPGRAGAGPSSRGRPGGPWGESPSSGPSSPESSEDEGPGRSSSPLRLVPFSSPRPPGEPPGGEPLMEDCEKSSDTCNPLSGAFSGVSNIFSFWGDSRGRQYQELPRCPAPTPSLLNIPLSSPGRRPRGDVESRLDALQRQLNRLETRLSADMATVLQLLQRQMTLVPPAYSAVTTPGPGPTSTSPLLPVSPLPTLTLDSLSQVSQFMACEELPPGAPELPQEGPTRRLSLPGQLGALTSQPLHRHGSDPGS", "experiment": "hERG channel patch clamp", "type": "cell-based", "settings": "for IC50: hERG IC50, partial dose response curve", "summary_of_the_method": "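hERG current measured by IonWorks automated patch-clamp electrophysiology at a contract lab. Top concentration tested was 33 μM.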"}, "Ca_1.2 channel": {"target": "Ca_1.2 channel (Homo sapiens, UniProt Q13936)", "experiment": "Ca_1.2 channel assay", "type": "cell-based", "summary_of_the_method": "(§3)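 Channel activity measured by IonWorks automated patch-clamp electrophysiology at a contract lab.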"}, "Na_V1.5 channel": {"target": "Na_V1.5 channel (Homo sapiens, UniProt Q14524)", "sequence (Q14524 whole entry)": "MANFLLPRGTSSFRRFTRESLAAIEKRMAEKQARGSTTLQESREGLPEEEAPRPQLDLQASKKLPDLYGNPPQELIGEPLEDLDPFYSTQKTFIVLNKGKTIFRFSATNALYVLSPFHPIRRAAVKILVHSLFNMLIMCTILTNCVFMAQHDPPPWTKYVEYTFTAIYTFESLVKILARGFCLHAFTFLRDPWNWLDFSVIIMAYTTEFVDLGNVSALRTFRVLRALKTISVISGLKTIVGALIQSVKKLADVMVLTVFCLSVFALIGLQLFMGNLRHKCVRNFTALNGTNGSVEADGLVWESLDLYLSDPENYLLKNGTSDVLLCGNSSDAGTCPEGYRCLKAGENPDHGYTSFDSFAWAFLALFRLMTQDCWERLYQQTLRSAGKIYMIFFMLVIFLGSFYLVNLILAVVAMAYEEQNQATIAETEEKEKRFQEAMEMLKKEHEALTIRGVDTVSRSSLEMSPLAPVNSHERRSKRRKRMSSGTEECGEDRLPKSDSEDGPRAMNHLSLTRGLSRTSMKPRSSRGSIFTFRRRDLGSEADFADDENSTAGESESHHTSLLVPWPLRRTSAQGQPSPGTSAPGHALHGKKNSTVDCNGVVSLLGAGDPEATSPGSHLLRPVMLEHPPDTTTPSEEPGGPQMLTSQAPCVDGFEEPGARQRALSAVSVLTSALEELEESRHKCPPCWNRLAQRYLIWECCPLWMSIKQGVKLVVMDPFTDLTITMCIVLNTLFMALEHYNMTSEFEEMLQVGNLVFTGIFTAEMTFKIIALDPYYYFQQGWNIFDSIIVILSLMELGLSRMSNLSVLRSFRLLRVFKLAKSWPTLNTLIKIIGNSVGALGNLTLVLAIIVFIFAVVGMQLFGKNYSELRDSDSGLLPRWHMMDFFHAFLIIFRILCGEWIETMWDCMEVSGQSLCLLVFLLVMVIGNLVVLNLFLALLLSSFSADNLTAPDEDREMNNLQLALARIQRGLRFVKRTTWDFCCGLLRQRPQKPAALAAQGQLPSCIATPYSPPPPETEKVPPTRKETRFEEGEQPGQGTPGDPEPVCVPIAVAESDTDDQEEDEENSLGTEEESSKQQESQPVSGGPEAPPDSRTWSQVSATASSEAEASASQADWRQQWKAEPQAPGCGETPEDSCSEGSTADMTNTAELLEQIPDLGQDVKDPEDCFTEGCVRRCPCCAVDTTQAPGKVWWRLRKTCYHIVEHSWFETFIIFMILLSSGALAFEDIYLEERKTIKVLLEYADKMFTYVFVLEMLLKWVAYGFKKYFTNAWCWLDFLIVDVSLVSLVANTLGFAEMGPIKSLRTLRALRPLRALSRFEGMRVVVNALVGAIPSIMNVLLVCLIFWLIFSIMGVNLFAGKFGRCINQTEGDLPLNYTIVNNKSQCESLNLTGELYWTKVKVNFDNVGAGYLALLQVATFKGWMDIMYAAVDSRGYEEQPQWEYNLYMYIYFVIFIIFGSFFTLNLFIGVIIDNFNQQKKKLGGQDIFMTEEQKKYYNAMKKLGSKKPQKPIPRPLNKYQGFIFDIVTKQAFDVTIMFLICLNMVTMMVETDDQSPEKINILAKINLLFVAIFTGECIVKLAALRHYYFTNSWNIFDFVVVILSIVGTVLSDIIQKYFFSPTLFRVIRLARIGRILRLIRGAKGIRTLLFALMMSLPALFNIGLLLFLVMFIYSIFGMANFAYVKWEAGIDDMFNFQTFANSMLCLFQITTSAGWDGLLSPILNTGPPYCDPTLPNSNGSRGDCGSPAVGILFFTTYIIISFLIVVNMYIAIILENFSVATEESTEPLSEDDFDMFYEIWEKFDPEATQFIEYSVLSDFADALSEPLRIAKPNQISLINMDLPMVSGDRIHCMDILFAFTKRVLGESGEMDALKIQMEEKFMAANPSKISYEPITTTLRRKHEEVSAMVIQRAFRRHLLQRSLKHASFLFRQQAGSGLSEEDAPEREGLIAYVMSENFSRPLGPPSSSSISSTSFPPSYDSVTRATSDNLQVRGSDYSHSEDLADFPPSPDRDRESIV", "experiment": "Na_V1.5 channel assay", "type": "cell-based", "summary_of_the_method": "as §3"}, "[14]": {"test_system": "set of 100 human channels and enzymes", "experiment": "CEREP diversity panel", "settings": "10 μM ([…])"}, "Ames tester strains": {"test_system": "Ames tester strains", "experiment": "GLP Ames 5 strain test", "settings": "with and without metabolic activation"}, "[15]": {"experiment": "rat 7-day exploratory toxicity study", "type": "in vivo", "settings": "rat 7-day exploratory toxicity study (data not shown)"}, "[16]": {"experiment": "stability in plasma and blood", "type": "in vitro ADME", "settings": "plasma 37°C over 5 h; blood over 4 h"}}, "note": "“And” between values parts separate entries of the source, which are not always exact repeats. Identical values can stand only once. Like-named read-outs stand apart in the source and are kept apart here."}
{"compound": "Cc1cc(Nc2ccc(C(F)(F)F)nc2)n2nc(C(C)(F)F)nc2n1", "note": "[DSM421, 2-(1,1-Difluoroethyl)-5-methyl-N-(6-(trifluoromethyl)pyridin-3-yl)-[1,2,4]triazolo[1,5-a]pyrimidin-7-amine]", "values": [{"measurement": "IC50", "setting": "P. falciparum DHODH", "result": 0.053, "unit": "µM"}, {"measurement": "IC50", "setting": "Human DHODH", "result": "> 100", "unit": "µM"}, {"measurement": "IC50", "setting": "P. cynomolgi DHODH", "result": 0.012, "unit": "µM"}, {"measurement": "IC50", "setting": "Mouse DHODH", "result": 18, "unit": "µM"}, {"measurement": "fold reduction of inhibitory activity in comparison to DSM265", "setting": "Mouse DHODH; rodent (mouse) enzyme", "result": 10, "unit": "fold"}, {"measurement": "IC50", "setting": "Rat DHODH", "result": 22, "unit": "µM"}, {"measurement": "fold reduction of inhibitory activity in comparison to DSM265", "setting": "Rat DHODH; rodent (rat) enzyme", "result": 10, "unit": "fold"}, {"measurement": "IC50", "setting": "Dog DHODH", "result": 35, "unit": "µM"}, {"measurement": "fold reduction of inhibitory activity in comparison to DSM265", "setting": "Dog DHODH; dog enzyme", "result": 2.2, "unit": "fold"}, {"measurement": "IC50", "setting": "Rabbit DHODH", "result": "> 100", "unit": "µM"}, {"measurement": "fold less potent than DSM265 against P. falciparum 3D7 parasites", "setting": "P. falciparum 3D7", "result": 3, "unit": "fold"}, {"measurement": "fold lower intrinsic potency than DSM265 based on unbound concentrations", "setting": "P. falciparum 3D7; 48 and 72 h in vitro assays", "result": 10, "unit": "fold"}, {"measurement": "EC50", "setting": "P. falciparum 3D7; read-out: Pf3D7 EC50", "result": 0.014, "unit": "µM"}, {"measurement": "EC50", "setting": "P. falciparum 3D7; read-out: unbound EC50", "result": 0.007, "unit": "µM"}, {"measurement": "solubility kinetic", "setting": "[1]", "result": "> 100", "unit": "µg/mL"}, {"measurement": "fold more soluble than DSM265", "setting": "[2]", "result": "6-80 fold"}, {"measurement": "microsomal CLint at 1 μM", "setting": "[3]", "result": "< 7", "unit": "µL/min/mg"}, {"measurement": "microsomal CLint at 1 μM", "setting": "[4]", "result": "< 7", "unit": "µL/min/mg"}, {"measurement": "microsomal CLint at 1 μM", "setting": "[5]", "result": "< 7", "unit": "µL/min/mg"}, {"measurement": "cross resistance on DSM265-resistant Dd2 lines", "setting": "[6]", "result": "shares cross resistance with DSM265"}, {"measurement": "radical cure activity, liver stage", "setting": "[7]", "result": "did not show radical cure activity"}, {"measurement": "lag time before killing began", "setting": "[8]; 10xEC50", "result": 48, "unit": "h"}, {"measurement": "EC50", "setting": "[8]; read-out: EC50, 48 h growth assay (PRR)", "result": 0.043, "unit": "µM"}, {"measurement": "EC50", "setting": "[8]; read-out: unbound EC50", "result": 0.022, "unit": "µM"}, {"measurement": "sensitivity of P. vivax versus P. falciparum field isolates", "setting": "P. vivax field isolates", "result": "equivalent activity towards both species"}, {"measurement": "inhibition at 20 µM", "setting": "CYP2D6", "result": 45, "unit": "%"}, {"measurement": "IC50", "setting": "[9]", "result": "> 20", "unit": "µM"}, {"measurement": "inhibition of the other CYP isoforms", "setting": "CYP isoforms", "result": "no measurable inhibition"}, {"measurement": "fold increase of plasma AUC", "setting": "[10]; mice, oral, for a 9-fold increase in dose", "result": 13, "unit": "fold"}, {"measurement": "half-life", "setting": "[10]; mouse, plasma", "result": "~2", "unit": "h"}, {"measurement": "Vd", "setting": "[10]; mouse, plasma, iv, 2 mg/kg", "result": 0.9, "unit": "L/kg"}, {"measurement": "clearance", "setting": "[10]; mouse, plasma, iv, 2 mg/kg", "result": 5.1, "unit": "mL/min/kg"}, {"measurement": "Tmax", "setting": "[10]; mouse, plasma, po", "result": "1 to 2", "unit": "h"}, {"measurement": "bioavailability", "setting": "[10]; mouse, plasma, po", "result": "> 100", "unit": "%"}, {"measurement": "half-life", "setting": "[11]; rat, plasma", "result": "~5", "unit": "h"}, {"measurement": "Vd", "setting": "[11]; rat, plasma, iv, 2 mg/kg", "result": 0.8, "unit": "L/kg"}, {"measurement": "clearance", "setting": "[11]; rat, plasma, iv, 2 mg/kg", "result": 2.4, "unit": "mL/min/kg"}, {"measurement": "Tmax", "setting": "[11]; rat, plasma, po", "result": "1.8 to 7.5", "unit": "h"}, {"measurement": "bioavailability", "setting": "[11]; rat, plasma, po, 4.3 mg/kg", "result": "~80", "unit": "%"}, {"measurement": "fold increase of plasma AUC", "setting": "[11]; rats, oral 4.3 to 53.7 mg/kg, for a 12-fold increase in dose", "result": 31, "unit": "fold"}, {"measurement": "half-life", "setting": "[12]", "result": "15 to 18", "unit": "h"}, {"measurement": "CLint scaled", "setting": "[12]; intravenous", "result": 4.5, "unit": "mL/min/kg"}, {"measurement": "Vd", "setting": "[12]; iv", "result": 0.8, "unit": "L/kg"}, {"measurement": "clearance", "setting": "[12]; iv", "result": 0.5, "unit": "mL/min/kg"}, {"measurement": "Tmax", "setting": "[12]; po", "result": 4, "unit": "h"}, {"measurement": "bioavailability", "setting": "[12]; po", "result": "~100", "unit": "%"}, {"measurement": "predicted unbound human clearance", "setting": "[13]; allometric scaling of mice, rats and dogs IV unbound clearance", "result": 2.2, "unit": "mL/min/kg"}, {"measurement": "estimated human half-life", "setting": "[13]; human", "result": "~ 78 h"}, {"measurement": "half-life", "setting": "[13]; human, plasma, estimated human half-life", "result": 78, "unit": "h"}, {"measurement": "concentration giving 20% hERG inhibition", "setting": "hERG channel", "result": "~ 10 μM and 3.6 μg/mL"}, {"measurement": "IC50", "setting": "hERG channel", "result": 26.2, "unit": "µM"}, {"measurement": "IC50", "setting": "hERG channel; maximum concentration 33 μM", "result": 26.2, "unit": "µM"}, {"measurement": "activity on Ca_1.2 channel", "setting": "Ca_1.2 channel", "result": "no activity"}, {"measurement": "activity on Na_V1.5 channel", "setting": "Na_V1.5 channel", "result": "no activity"}, {"measurement": "inhibition in CEREP diversity panel", "setting": "[14]", "result": "no significant inhibition"}, {"measurement": "GLP Ames 5 strain test result", "setting": "Ames tester strains", "result": "no obvious cytotoxicity in any tester strain at any tested dose level"}, {"measurement": "tolerability", "setting": "[15]", "result": "well tolerated"}, {"measurement": "stability in plasma and blood", "setting": "[16]", "result": "stable"}]}
